Experimental data gathered from unrelated publications.
Compare with care: the assays were run in different laboratories.
Target: Serine/threonine-protein kinase MARK2 (MARK2, Homo sapiens, UniProt Q7KZI7)

Cc1ccc(NC(=O)c2ccnc(C(F)(F)F)c2)cc1-c1cc(OCCO)nc(N2CCOCC2)c1 — remaining binding (binding; 1 µM): 99%
C=CC(=O)N1CCC[C@@H](n2nc(-c3ccc(Oc4ccccc4)cc3)c3c(N)ncnc32)C1 — inhibition (enzyme activity; inhibitor; 1 µM): 10%
COc1ccc2oc(-c3ccc4nc(N)oc4c3)c/c(=N\c3ccccc3NC(=O)CCN)c2c1 — remaining binding (binding; 1 µM): 97%
COc1ccc2[nH]c3c4[nH]c5ccc(OC)cc5c4c4c(c3c2c1)C(=O)NC4=O — remaining binding (binding; 1 µM): 71%
C=CC(=O)N1CCC([C@@H]2CCNc3c(C(N)=O)c(-c4ccc(Oc5ccccc5)cc4)nn32)CC1 — inhibition (enzyme activity; inhibitor; 1 µM): 0%
Cc1cc(O)c(-c2ccc([C@@H](C)CN(C)C)cc2)c2c1[nH]c(=O)c1sccc12 — inhibition (enzyme activity; inhibitor; 0.1 µM): 4.31%
CCCCC(=O)Nc1ccc(-c2ccc3ncn(CCC)c(=O)c3c2)cn1 — remaining binding (binding; competition with immobilised ligand; 0.5 µM): 92%
C1=C/COCc2cc(ccc2OCCN2CCCC2)Nc2nccc(n2)-c2cccc(c2)COC/1 — remaining binding (binding; 0.1 µM): 66%
